Each block holds one molecule with its values, some of them ahead of it. Activity calls are given as the source filed them. The calls are words filed in the database; no cut-off is given here.
What was measured:
[1] = molecular target: Thymidine phosphorylase (Escherichia coli K-12) (UniProt P07650); test: Inhibition of Escherichia coli thymidine phosphorylase at 66 uM
In short: (§1)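 Recombinant E. coli TP (0.00883 U per 0.2 ml) added to start a continuous spectrophotometric assay. Mix: 0.13 mM 5-nitro-2'-deoxyuridine substrate in 0.1 M potassium phosphate, pH 7.4, 25 °C, read at 355 nm in a microplate. Initial velocity compared with the mean of at least two no-inhibitor controls. Where derived, IC50 used at least five concentrations spanning the value.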

[2] = molecular target: Thymidine phosphorylase (Escherichia coli K-12) (UniProt P07650); test: Inhibition of Escherichia coli thymidine phosphorylase at 47.2 uM
In short: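 Recombinant E. coli TP; continuous spectrophotometric assay at 355 nm, 25 °C, 0.2 ml. Contains 0.13 mM 5-nitro-2'-deoxyuridine substrate in 0.1 M potassium phosphate pH 7.4. Reaction started with TP (0.00883 U/0.2 ml). Inhibitor added from stock. Initial velocity compared with the mean of at least two no-inhibitor controls.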

[3] = molecular target: T1, Thymidine phosphorylase (Homo sapiens) (UniProt P19971); test: Inhibition of human recombinant thymidine phosphorylase at 62.3 uM
T1 sequence (whole entry): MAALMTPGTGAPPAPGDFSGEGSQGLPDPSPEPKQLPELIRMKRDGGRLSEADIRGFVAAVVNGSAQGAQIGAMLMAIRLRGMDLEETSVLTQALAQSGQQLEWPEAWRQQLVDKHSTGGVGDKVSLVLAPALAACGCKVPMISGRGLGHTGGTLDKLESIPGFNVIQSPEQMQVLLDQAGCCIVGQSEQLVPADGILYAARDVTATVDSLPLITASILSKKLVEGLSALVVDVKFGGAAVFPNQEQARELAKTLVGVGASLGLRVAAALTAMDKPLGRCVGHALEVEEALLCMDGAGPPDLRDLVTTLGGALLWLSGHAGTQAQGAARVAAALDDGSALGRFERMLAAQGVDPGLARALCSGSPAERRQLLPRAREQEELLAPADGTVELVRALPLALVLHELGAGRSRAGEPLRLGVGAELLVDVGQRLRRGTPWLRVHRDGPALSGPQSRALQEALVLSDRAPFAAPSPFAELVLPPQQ
In short: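 Recombinant human TP expressed in V79 Chinese hamster cells; continuous spectrophotometric assay at 355 nm, 25 °C. Uses 0.33 mM 5-nitro-2'-deoxyuridine substrate in 0.1 M potassium phosphate pH 7.4. Reaction started by adding enzyme. Inhibition taken from initial velocity relative to the mean of at least two no-inhibitor controls.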

[4] = molecular target: Thymidine phosphorylase (Escherichia coli K-12) (UniProt P07650); test: Inhibition of Escherichia coli thymidine phosphorylase at 68.4 to 136.9 uM; in short: as §1
[5] = molecular target: Thymidine phosphorylase (Escherichia coli K-12) (UniProt P07650); test: Inhibition of Escherichia coli thymidine phosphorylase at 158 uM; in short: as §1
[6] = molecular target: Thymidine phosphorylase (Escherichia coli K-12) (UniProt P07650); test: Inhibition of Escherichia coli thymidine phosphorylase at 45 uM; in short: as §1
[7] = molecular target: Thymidine phosphorylase (Escherichia coli K-12) (UniProt P07650); test: Inhibition of Escherichia coli thymidine phosphorylase at 73.7 to 147.7 uM; in short: as §1
[8] = molecular target: Thymidine phosphorylase (Escherichia coli K-12) (UniProt P07650); test: Inhibition of Escherichia coli thymidine phosphorylase at 74 to 148 uM; in short: as §1
[9] = molecular target: Thymidine phosphorylase (Escherichia coli K-12) (UniProt P07650); test: Inhibition of Escherichia coli thymidine phosphorylase at 106.3 to 212.6 uM; in short: as §1
[10] = molecular target: Thymidine phosphorylase (Escherichia coli K-12) (UniProt P07650); test: Inhibition of Escherichia coli thymidine phosphorylase at 163 uM; in short: as §1
[11] = molecular target: Thymidine phosphorylase (Escherichia coli K-12) (UniProt P07650); test: Inhibition of Escherichia coli thymidine phosphorylase at 103.6 to 207.2 uM; in short: as §1

Sequence of Thymidine phosphorylase (Escherichia coli K-12) (P07650 whole entry, looked up): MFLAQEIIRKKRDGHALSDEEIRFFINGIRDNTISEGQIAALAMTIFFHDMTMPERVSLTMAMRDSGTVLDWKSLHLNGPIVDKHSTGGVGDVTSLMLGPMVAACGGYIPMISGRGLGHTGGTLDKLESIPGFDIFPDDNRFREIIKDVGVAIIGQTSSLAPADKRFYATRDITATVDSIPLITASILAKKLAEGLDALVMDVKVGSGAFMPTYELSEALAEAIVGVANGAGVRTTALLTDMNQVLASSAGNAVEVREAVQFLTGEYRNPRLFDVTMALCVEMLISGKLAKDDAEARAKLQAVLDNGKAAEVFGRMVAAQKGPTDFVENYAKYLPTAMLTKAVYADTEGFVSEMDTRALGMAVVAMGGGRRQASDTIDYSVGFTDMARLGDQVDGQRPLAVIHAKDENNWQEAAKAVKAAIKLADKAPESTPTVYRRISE

Activity [1]: inactive
Structure (SMILES): Cc1nc[nH]c(=O)c1Cl

Structure (SMILES): N=C1CCCN1Cc1nc[nH]c(=O)c1Cl
Activity [2]: inactive | Activity [3]: inactive

Activity [4]: inactive
Structure (SMILES): Nc1[nH]c(=O)ncc1Br

Activity [5]: inactive
Structure (SMILES): O=c1[nH]c(=O)c2nc[nH]c2[nH]1

Activity [6]: inactive
Structure (SMILES): O=c1[nH]c(=S)[nH]c2[nH]ccc12

Activity [7]: inactive
Structure (SMILES): Nc1nc[nH]c(=O)c1Br

Activity [8]: inactive
Structure (SMILES): O=c1ncc2cc[nH]c2[nH]1

Activity [9]: inactive
Structure (SMILES): Nc1ncncc1Br

Activity [10]: inactive
Structure (SMILES): O=c1nccc2[nH]ccn12

Activity [11]: inactive
Structure (SMILES): O=c1[nH]cnc2[nH]ccc12
